From ChEMBL document CHEMBL3808340, “Development of Novel 1,2,3,4-Tetrahydroquinoline Scaffolds as Potent NF-κB Inhibitors and Cytotoxic Agents” (ACS Med Chem Lett, 2016)
One block for each compound: values may come before it.

Assays:
RAW264.7 = experiment: Inhibition of LPS-induced NFkappaB (unknown origin) transcriptional activity expressed in mouse RAW264.7 cells at 100 uM incubated for 16 hrs by SEAP based reporter gene assay relative to control; assay type: cell-based
[1] = Inhibition of LPS-induced NFkappaB (unknown origin) transcriptional activity expressed in mouse RAW264.7 cells incubated for 16 hrs by SEAP based reporter gene assay; assay type: cell-based; settings: RAW264.7, 16 h
NCI-H23 = experiment: Cytotoxicity against human NCI-H23 cells after 72 hrs by sulforhodamine B assay; assay type: functional; settings: NCI-H23, 72 h
Method in brief: (§1)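 Sulforhodamine B staining following the NCI (USA) protocol was used to estimate cell number indirectly in six human cancer lines. GI50 is the concentration giving a 50% decrease in net cell growth, reported as the mean of three experiments.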

ACHN = experiment: Cytotoxicity against human ACHN cells after 72 hrs by sulforhodamine B assay; assay type: functional; method in brief: as §1
MDA-MB-231 = experiment: Cytotoxicity against human MDA-MB-231 cells after 72 hrs by sulforhodamine B assay; assay type: functional; settings: MDA-MB-231, 72 h; method in brief: as §1
[2] = Cytotoxicity against human PC3 cells after 72 hrs by sulforhodamine B assay; assay type: functional; settings: PC-3, 72 h; method in brief: as §1
[3] = Cytotoxicity against human NUGC3 cells after 72 hrs by sulforhodamine B assay; assay type: functional; settings: NUGC-3, 72 h; method in brief: as §1
[4] = Cytotoxicity against human HCT15 cells after 72 hrs by sulforhodamine B assay; assay type: functional; settings: HCT-15, 72 h; method in brief: as §1

IC50 [1]: 27 µM
SMILES: O=C(Nc1cc(C(F)(F)F)cc(C(F)(F)F)c1)C1CCc2ccccc2N1C(=O)c1cccc(Cl)c1 (stereo not given)
inhibition (RAW264.7): 68% | GI50 (NCI-H23): 0.42 µM | GI50 (ACHN): 0.813 µM | GI50 (MDA-MB-231): 1.19 µM | GI50 [2]: 1.05 µM | GI50 [3]: 0.56 µM | GI50 [4]: 0.625 µM

IC50 [1]: 26 µM
SMILES: O=C(Nc1ccccc1C(F)(F)F)C1CCc2ccccc2N1 (stereo not given)
inhibition (RAW264.7): > 100% | GI50 (NCI-H23): 56.8 µM | GI50 (ACHN): 57.6 µM | GI50 (MDA-MB-231): 45.5 µM | GI50 [2]: 53.3 µM | GI50 [3]: 39.3 µM | GI50 [4]: 40.4 µM

SMILES: CC(=O)N1c2ccccc2CCC1C(=O)Nc1ccccc1C(F)(F)F (stereo not given)
inhibition (RAW264.7): 32% | GI50 (NCI-H23): > 80 µM | GI50 (ACHN): > 80 µM | GI50 (MDA-MB-231): > 80 µM | GI50 [2]: > 80 µM | GI50 [3]: > 80 µM | GI50 [4]: > 80 µM

SMILES: CCC(=O)N1c2ccccc2CCC1C(=O)Nc1ccccc1O (stereo not given)
inhibition (RAW264.7): 31% | GI50 (NCI-H23): > 90 µM | GI50 (ACHN): > 90 µM | GI50 (MDA-MB-231): > 90 µM | GI50 [2]: > 90 µM | GI50 [3]: > 90 µM | GI50 [4]: > 90 µM

IC50 [1]: 95 µM
SMILES: CCCC(=O)N1c2ccccc2CCC1C(=O)Nc1ccccc1C(F)(F)F (stereo not given)
inhibition (RAW264.7): 51% | GI50 (NCI-H23): > 70 µM | GI50 (ACHN): > 70 µM | GI50 (MDA-MB-231): > 70 µM | GI50 [2]: > 70 µM | GI50 [3]: > 70 µM | GI50 [4]: > 70 µM

SMILES: O=C(Nc1ccc(O)cc1)c1ccc2ccccc2n1
GI50 (NCI-H23): 102 µM

IC50 [1]: 51 µM
SMILES: CCCCCCCCC(=O)N1c2ccccc2CCC1C(=O)Nc1cc(C(F)(F)F)cc(C(F)(F)F)c1 (stereo not given)
inhibition (RAW264.7): 58% | GI50 (NCI-H23): 3.23 µM | GI50 (ACHN): 4.52 µM | GI50 (MDA-MB-231): 7.53 µM | GI50 [2]: 7.43 µM | GI50 [3]: 2.23 µM | GI50 [4]: 4.97 µM

IC50 [1]: 34 µM
SMILES: COc1ccc(NC(=O)C2CCc3ccccc3N2)cc1 (stereo not given)
inhibition (RAW264.7): > 100% | GI50 (NCI-H23): 55.7 µM | GI50 (ACHN): 38 µM | GI50 (MDA-MB-231): 51.4 µM | GI50 [2]: 56.9 µM | GI50 [3]: 51.9 µM | GI50 [4]: 50.2 µM

SMILES: COc1cccc2c1C(=O)c1c(O)c3c(c(O)c1C2=O)C[C@@](O)(C(=O)CO)C[C@@H]3O[C@H]1C[C@H](N)[C@H](O)[C@H](C)O1 [DOXORUBICIN]
GI50 (NCI-H23): 0.0726 µM | GI50 (ACHN): 0.0995 µM | GI50 (MDA-MB-231): 0.112 µM | GI50 [2]: 0.0923 µM | GI50 [3]: 0.125 µM | GI50 [4]: 0.0854 µM

SMILES: O=C(Nc1ccc(C(F)(F)F)cc1)c1ccc2ccccc2n1
GI50 (NCI-H23): > 90 µM

SMILES: O=C(Nc1ccccc1)c1ccc2ccccc2n1
GI50 (NCI-H23): 108 µM

SMILES: O=C(Nc1cc(C(F)(F)F)cc(C(F)(F)F)c1)c1ccc2ccccc2n1
GI50 (NCI-H23): 1.44 µM

SMILES: CCCC(=O)N1c2ccccc2CCC1C(=O)Nc1ccccc1O (stereo not given)
inhibition (RAW264.7): 41% | GI50 (NCI-H23): 43.1 µM | GI50 (ACHN): 50.6 µM | GI50 (MDA-MB-231): 38 µM | GI50 [2]: 72.5 µM | GI50 [3]: 35.4 µM | GI50 [4]: 58.3 µM

SMILES: O=C(Nc1ccccc1O)c1ccc2ccccc2n1
GI50 (NCI-H23): 87.5 µM

SMILES: COc1ccc(NC(=O)c2ccc3ccccc3n2)cc1
GI50 (NCI-H23): 7.65 µM

SMILES: CC(=O)N1c2ccccc2CCC1C(=O)Nc1ccccc1O (stereo not given)
inhibition (RAW264.7): 19% | GI50 (NCI-H23): 65.7 µM | GI50 (ACHN): 50.7 µM | GI50 (MDA-MB-231): 89.6 µM | GI50 [2]: 70.7 µM | GI50 [3]: 49.7 µM | GI50 [4]: 54.5 µM

IC50 [1]: 53 µM
SMILES: COc1cc2c(cc1O)CCC(C(=O)Nc1ccccc1)O2 (stereo not given)
inhibition (RAW264.7): 72%

SMILES: O=C(Nc1ccccc1C(F)(F)F)c1ccc2ccccc2n1
GI50 (NCI-H23): > 90 µM

SMILES: O=C(Nc1ccccc1C(F)(F)F)C1CCc2ccccc2N1C(=O)c1ccccc1 (stereo not given)
inhibition (RAW264.7): 44% | GI50 (NCI-H23): 6.34 µM | GI50 (ACHN): 8.09 µM | GI50 (MDA-MB-231): 5.29 µM | GI50 [2]: 5.56 µM | GI50 [3]: 8.12 µM | GI50 [4]: 6.5 µM

SMILES: S=C(S)N1CCCC1 [PYRROLIDINE DITHIOCARBAMATE]
IC50 [1]: 37.2 µM

SMILES: CCC(=O)N1c2ccccc2CCC1C(=O)Nc1ccccc1C(F)(F)F (stereo not given)
inhibition (RAW264.7): 43% | GI50 (NCI-H23): > 80 µM | GI50 (ACHN): > 80 µM | GI50 (MDA-MB-231): > 80 µM | GI50 [2]: > 80 µM | GI50 [3]: > 80 µM | GI50 [4]: > 80 µM

SMILES: CCCCCCCCC(=O)N1c2ccccc2CCC1C(=O)Nc1ccccc1O (stereo not given)
inhibition (RAW264.7): 22% | GI50 (NCI-H23): 55.8 µM | GI50 (ACHN): 65 µM | GI50 (MDA-MB-231): 54.3 µM | GI50 [2]: 45.2 µM | GI50 [3]: 31.1 µM | GI50 [4]: 38.4 µM
